How the values were obtained:
[1] = folding enthalpy; higher = less favourable; fluorescence melt of hairpins on a sequencing array, two-state fit; conditions: sodium 0.088 M
Outline: (§1)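 On a sequenced MiSeq flow cell, library hairpins with annealed Cy3 and quencher oligos were imaged for Cy3 fluorescence in 2.5 °C steps up to 60 °C, in 50 mM Na-HEPES pH 8.0, 25 mM NaCl. Normalisation used pre-quench Cy3 and control constructs. Bootstrapped two-state fits gave melting temperature and folding enthalpy, combined by inverse variance across four replicates and with fitted temperatures raised by 9.35 °C to match UV melts.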

[2] = melting temperature; fluorescence melt of hairpins on a sequencing array, two-state fit, raised by 9.35 °C to match UV melts; conditions: sodium 0.088 M
Outline: as §1

Sequence	folding enthalpy [1]	Tm [2]
GTCACGGGAAACCATGAC ((((.((....)).))))	-29.9 kcal/mol	41.7 °C
GTCACGGGAAACCGTGAC (((((((....)))))))	-35.5 kcal/mol	68.9 °C
GTCACGGGAAACCGTGGC (.(((((....))))).)	-19 kcal/mol	62.7 °C
GTCACGGGAAACTGTGAC (((((.(....).)))))	-40.1 kcal/mol	54.6 °C
GTCACTACGAAAGTAGAC (((..(((....))))))	-10.2 kcal/mol	28.3 °C
GTCACTGGAAACAGTGAC (((((((....)))))))	-46.7 kcal/mol	63 °C
GTCAGACGAAAGTCGAC (((.(((....))))))	-31.5 kcal/mol	51.9 °C
GTCAGACGAAAGTCGGAC (((.(((....))).)))	-35.5 kcal/mol	63.1 °C
GTCAGAGGAAACTCTGGC (.(((((....))))).)	-30.4 kcal/mol	50.3 °C
GTCAGAGGAAACTTTGAC ((((.((....)).))))	-32.4 kcal/mol	37.8 °C
GTCAGCCGAAAGGCAGAC (((.(((....))).)))	-24.4 kcal/mol	61.9 °C
GTCAGCGAAAGCTAAGAC ((((((....)))..)))	-16.7 kcal/mol	41.5 °C
GTCAGCGAAAGCTATGAC ((((((....)))..)))	-20.6 kcal/mol	44.2 °C
GTCAGCGAAAGCTCAGAC ((((((....)))..)))	-15.8 kcal/mol	34.5 °C
GTCAGCGGAAACACTGAC (((((.(....).)))))	-40.7 kcal/mol	47.2 °C
GTCAGCGGAAACGCTAAC ((.((((....)))).))	-15.2 kcal/mol	37.4 °C
GTCAGCGGAAACGTTGAC ((((.((....)).))))	-43.5 kcal/mol	52.9 °C
GTCAGCTCGAAAGAGGAC (((..(((....))))))	-17.7 kcal/mol	33.4 °C
GTCAGGGCGAAAGCCGAC (((..(((....))))))	-14.7 kcal/mol	48.7 °C
GTCAGGGGAAACTCTGAC (((((.(....).)))))	-33.4 kcal/mol	48.9 °C
GTCAGTCGAAAGACCGAC (((.(((....))).)))	-22.1 kcal/mol	47.4 °C
GTCAGTGCGAAAGCAGAC (((..(((....))))))	-14.4 kcal/mol	39.6 °C
GTCAGTGGAAACGTTGAC ((((..(....)..))))	-21.1 kcal/mol	34.9 °C

Sequence	folding enthalpy [1]	Tm [2]
GTCATAGGAAACTACGAC (((.(((....))).)))	-16.5 kcal/mol	30.8 °C
GTCATAGGAAACTATGAC (((((((....)))))))	-39.3 kcal/mol	55.9 °C
GTCATAGGAAACTGTGAC ((((.((....)).))))	-32.1 kcal/mol	46.4 °C
GTCATCGAAAGATCAGAC ((((((....)))..)))	-16.7 kcal/mol	26.5 °C
GTCATCGAAAGATGAGAC ((((((....)))..)))	-13.7 kcal/mol	40.7 °C
GTCATCGAAAGATGTGAC ((((((....)))..)))	-13.4 kcal/mol	35.7 °C
GTCATCGAAAGATTTGAC ((((((....)))..)))	-13.2 kcal/mol	29.4 °C
GTCATCTCGAAAGAGGAC (((..(((....))))))	-20.9 kcal/mol	39.4 °C
GTCATGCGAAAGCACGAC (((.(((....))).)))	-27.5 kcal/mol	52.3 °C
GTCATGGCGAAAGCCGAC (((..(((....))))))	-13.4 kcal/mol	42.6 °C
GTCATTGGAAACAATGGC (.(((((....))))).)	-28.6 kcal/mol	47.6 °C
GTCCAACGAAAGTTGAC (((.(((....))))))	-14.7 kcal/mol	45 °C
GTCCAACGAAAGTTTGAC (((.(((....))).)))	-27.7 kcal/mol	42 °C
GTCCAAGGAAACCTGGAC (((((.(....).)))))	-27.7 kcal/mol	46.8 °C
GTCCACCGAAAGGTCGAC (((.(((....))).)))	-27.2 kcal/mol	44 °C
GTCCACGGAAACACGGAC ((((..(....)..))))	-18.4 kcal/mol	37.2 °C
GTCCAGGGAAACCTGGGC (.(((((....))))).)	-33.1 kcal/mol	56.5 °C
GTCCCAACGAAAGTTGAC (((..(((....))))))	-9.31 kcal/mol	25 °C
GTCCCAGGAAACCAGGAC ((((..(....)..))))	-21.2 kcal/mol	35.6 °C
GTCCCCCGAAAGGGAGAC (((.(((....))).)))	-30.1 kcal/mol	56.6 °C
GTCCCCCGAAAGGGCGAC (((.(((....))).)))	-21.6 kcal/mol	49.1 °C
GTCCCCCGAAAGGGGAC (((.(((....))))))	-19.9 kcal/mol	67.2 °C
GTCCCCGAAAGGGAGAC ((((((....))).)))	-30 kcal/mol	53.7 °C

Sequence	folding enthalpy [1]	Tm [2]
GTCCCCGAAAGGGATGAC ((((((....)))..)))	-14.6 kcal/mol	44.8 °C
GTCCCCGAAAGGGGGGAC ((((((....)))..)))	-11.7 kcal/mol	60.5 °C
GTCCCCGGAAACAGGGAC (((((.(....).)))))	-39.9 kcal/mol	48.6 °C
GTCCCCGGAAACGGGAAC ((.((((....)))).))	-15.1 kcal/mol	46.4 °C
GTCCCCGGAAACGGGGGC (.(((((....))))).)	-19.5 kcal/mol	68 °C
GTCCCGCGAAAGCGAGAC (((.(((....))).)))	-32.5 kcal/mol	55.7 °C
GTCCCGCGAAAGCGTGAC (((.(((....))).)))	-23.9 kcal/mol	52.9 °C
GTCCCGGGAAACCGGGGC (.(((((....))))).)	-19 kcal/mol	64.3 °C
GTCCCTGAAAAGGGAC ((((((....))))))	-34.6 kcal/mol	67.7 °C
GTCCCTGGAAACAGGAAC ((.((((....)))).))	-21.6 kcal/mol	36.1 °C
GTCCCTGGAAACAGGGGC (.(((((....))))).)	-27.5 kcal/mol	57.4 °C
GTCCGAGGAAACCCGGAC (((((.(....).)))))	-40.5 kcal/mol	53.2 °C
GTCCGCCGAAAGGCTGAC (((.(((....))).)))	-21.9 kcal/mol	57.3 °C
GTCCGCGAAAGCGCCGAC ((((((....)))..)))	-11.1 kcal/mol	36.9 °C
GTCCGCGAAAGCGTTGAC ((((((....)))..)))	-14.4 kcal/mol	36.8 °C
GTCCGCGGAAACACGGAC (((((.(....).)))))	-42 kcal/mol	54.2 °C
GTCCGCGGAAACGCAGAC (((.(((....))).)))	-21.5 kcal/mol	49.9 °C
GTCCGGCCGAAAGGCGAC (((..(((....))))))	-12.8 kcal/mol	41.7 °C
GTCCGGCGAAAGCCAGAC (((.(((....))).)))	-27.5 kcal/mol	50.7 °C
GTCCGGGCGAAAGCCGAC (((..(((....))))))	-11.1 kcal/mol	44.3 °C
GTCCGGGGAAACCCAGAC (((.(((....))).)))	-29.6 kcal/mol	42.8 °C
GTCCGGTCGAAAGACGAC (((..(((....))))))	-12.6 kcal/mol	38.5 °C

Reference: the array DNA melting data of Ke et al. (doi:10.1101/2024.01.08.574731)
